The values that follow come from ChEMBL document CHEMBL1147237, “Two new epimeric pairs of acetogenins bearing a carbonyl group from Annona cherimolia seeds” (J Nat Prod, 2003).

Converted amounts (≈) assume the structure as drawn.

A short description of data set [1]: (§1) Toxicity in brine shrimp larvae. It counts as organism-based. The note with it: artemia, in vivo.
The subject of data set [2] is PC-3. The experiment in a line: Cytotoxicity against human PC3 cells after 7 days by MTT assay. The following applies: PC-3, 168 h, read-out: LD50 (the source's name). It counts as functional. A digest of the protocol:
(§2)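 Seven-day in vitro MTT cytotoxicity assay run by a cancer-center cell culture laboratory under standard protocols, using A-549 (human lung carcinoma), MCF-7 (human breast carcinoma), HT-29 (human colon adenocarcinoma), A-498 (human kidney carcinoma) and PC-3 (human prostate) cells. Isolated compounds were tested.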
In general terms: Tetrazolium assays rely on reduction of a dye to a coloured formazan, in cell work by metabolically active cells.

Data set [3] deals with MIA PaCa-2. As to the kind of experiment: Cytotoxicity against human MIAPaCa2 cells after 7 days by MTT assay. It counts as functional. The note with it: MIA PaCa-2, 168 h, read-out: LD50 (the source's name).
For data set [4], the system named is MCF7. As to the kind of experiment: Cytotoxicity against human MCF7 cells after 7 days by MTT assay. The note with it: MCF7, 168 h, read-out: LD50 (the source's name). The data set is classed as functional. The essentials:
as §2

Data set [5] relates to A549. As to the kind of experiment: Cytotoxicity against human A549 cells after 7 days by MTT assay. The data set is classed as functional. The note with it: A549, 168 h, read-out: LD50 (the source's name). The essentials:
as §2

In data set [6] the test system is A498. The experiment in a line: Cytotoxicity against human A498 cells after 7 days by MTT assay. It counts as functional. The note with it: A498, 168 h, read-out: LD50 (the source's name). The essentials:
as §2

For data set [7], the system named is HT-29. The experiment in a line: Cytotoxicity against human HT-29 cells after 7 days by MTT assay. The following applies: HT-29, 168 h, read-out: LD50 (the source's name). It counts as functional. A digest of the protocol:
as §2

The subject of data set [8] is Artemia. The description is as §1. The data set is classed as organism-based. The note with it: in vivo.

`CCCCCCCCCCCC[C@@H](O)[C@H]1CC[C@H]([C@H](O)CCCC(=O)CCCCCCCCC2=CC(C)(O)OC2=O)O1` (mixture of isomers) showed an LC50 in data set [1] of 0.375 µg/mL. Moreover, the CC50 in data set [2] was found to be 0.198 µg/mL; in data set [3], 0.00312 µg/mL; in data set [4] it was 0.303 µg/mL; in data set [5], 1.26 µg/mL; in data set [6], 0.93 µg/mL; in data set [7], 0.193 µg/mL.

`CCCCCCCCCCCC[C@@H](O)[C@H]1CC[C@H]([C@H](O)CCCC(=O)CCCCCC[C@@H](O)CC2=CC(C)(O)OC2=O)O1` (mixture of isomers) [ANNOMOLON B/34-EPI-ANNOMOLON B]: in data set [8], the LC50 is on record as 7 ×10⁻² ug/ml. Moreover, the CC50 in data set [2] was found to be 0.0553 µg/mL; in data set [3], 0.00748 µg/mL; in data set [4], 0.047 µg/mL; in data set [5], 1.37 µg/mL; in data set [6] it was 0.377 µg/mL; in data set [7], 0.0719 µg/mL.

As to `COc1cccc2c1C(=O)c1c(O)c3c(c(O)c1C2=O)C[C@@](O)(C(=O)CO)C[C@@H]3O[C@H]1C[C@H](N)[C@H](O)[C@H](C)O1` [DOXORUBICIN], the CC50 was found to be 0.0502 µg/mL (≈ 0.0924 µM) in data set [2]; 0.00262 µg/mL (≈ 0.00482 µM) in data set [3]; 0.0182 µg/mL (≈ 0.0335 µM) in data set [4]; 0.00113 µg/mL (≈ 0.00208 µM) in data set [5]; 0.00226 µg/mL (≈ 0.00416 µM) in data set [6]; 0.0128 µg/mL (≈ 0.0235 µM) in data set [7].
